Assay results from different studies.
Each line is one published result; the experiments were not run side by side.

CC(C)c1ccc(/C=C/c2nc3ccccc3c(=O)n2-c2cccc(O)c2)cc1  MIC (Enterococcus faecium; microbial growth, broth dilution; NCTC7171): > 128 µg/mL
COC(=O)c1cc(-c2cccc(NC(=O)Nc3cccc(F)c3)c2)on1  MIC (Mycobacteroides chelonae; microbial growth, broth dilution; ATCC35752; 48 h): > 64 µg/mL
N.N.[Cl][Pt][Cl]  IC50 (CCD 19Lu; cell growth or viability; 48 h): 84.4 µM
O=C(NOC[C@H](O)CO)c1ccc(F)c(F)c1Nc1ccc(I)cc1F  IC50 (MB002; cell growth or viability; 7 days): > 10 µM
C#Cc1ccc(/C=C/c2nc3ccccc3c(=O)n2-c2cccc(O)c2)cc1  MIC (Enterococcus faecium; microbial growth, broth dilution; NCTC7171): 32 µg/mL
CCCCCCNC(=S)Nc1cccc(-c2cc(C(=O)OC)no2)c1  MIC (Mycobacteroides chelonae; microbial growth, broth dilution; ATCC35752; 48 h): > 64 µg/mL
O=c1c2ccccc2nc(/C=C/c2ccco2)n1-c1cccc(O)c1  MIC (Enterococcus faecium; microbial growth, broth dilution; NCTC7171): > 128 µg/mL
O=C1[O][Pt]2([NH][C@@H]3CCCC[C@H]3[NH]2)[O]C1=O  IC50 (HD-MB03; cell growth or viability; 7 days): 2.33 µM
O=c1c2ccccc2nc(/C=C/c2ccc(C(F)(F)F)cc2)n1-c1cccc(O)c1  MIC (Enterococcus faecium; microbial growth, broth dilution; NCTC7171): 32 µg/mL
COc1cc(OC)c(C=C2C(O)=Nc3ccccc32)c(OC)c1  IC50 (MB002; cell growth or viability; 7 days): 0.0585 µM
COC(=O)c1cc(-c2cccc(NC(=S)Nc3ccc(OC)cc3)c2)on1  MIC (Mycobacteroides chelonae; microbial growth, broth dilution; ATCC35752; 48 h): > 64 µg/mL
Cc1ccc(-c2nc3ccc(C)cn3c2CC(=O)N(C)C)cc1  MIC (Mycobacteroides chelonae; microbial growth; 72 h): > 50 µM
